Data: ChEMBL document CHEMBL3297658, “Potent fluorinated agelastatin analogues for chronic lymphocytic leukemia: design, synthesis, and pharmacokinetic studies” (J Med Chem, 2014)
Values after ≈ are worked out from the molar mass of the structure shown.

Assays:
KB = experiment: Cytotoxicity against human KB cells; assay type: functional, cell-based
[1] = Drug recovery in BALB/c mouse serum at 50 uM after 24 hrs by LC-MS method; assay type: ADME, cell-free; conditions: read-out: Drug recovery
Outline: (§1)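 Compound added to pooled female BALB/c mouse plasma or serum, or to human AB serum, at 50 μM final (1% DMSO) and incubated at 37 °C with gentle agitation. Aliquots taken at 0, 0.5, 1, 2, 8, 18 and 24 h, proteins precipitated with CH3CN, spun at 3000g for 10 min, supernatant analysed by LCMS. Run in triplicate.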

Liver [2] = experiment: Metabolic stability in human liver S9 fraction containing glucuronidase; assay type: ADME, subcellular
Serum [3] = experiment: Protein binding in BALB/c mouse serum at 50 uM after 1 to 24 hrs by LC-MS method; assay type: ADME; outline: as §1
[4] = Antitumor activity against CLL2 cells isolated from CLL patient assessed as cell viability after 48 hrs by FACS analysis; assay type: functional, cell-based, Homo sapiens
Outline: (§2)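 Primary CLL patient cells or JVM-2 line cultured 48 h (37 °C, 5% CO2) in RPMI + 10% FBS with graded compound. Stained 30 min at 37 °C with 40 nM DiOC6 and 10 μg/mL PI, then flow cytometry (525 nm DiOC6, 600 nm PI). Viability = % DiOC6+/PI− relative to untreated or vehicle control. EC50 and SE fitted from dose–response curves.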

Liver microsome = experiment: Metabolic stability in human liver microsomes at 100 uM measured after 1 hr by LC/MS analysis in presence of 1 mM NADPH; assay type: ADME
Outline: (§3)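 Microsomes (final protein 5 mg/mL, mouse or human) in 0.1 M sodium phosphate pH 7.4 with compound at 100 μM final (DMSO <1%). Preincubated 5 min at 37 °C, started with NADPH (1 mM final), run 60 min at 37 °C with agitation. Stopped with MeOH and centrifuged; supernatant analysed by LCMS. Controls: zero time, no NADPH, heat-inactivated microsomes, and 7-ethoxycoumarin as CYP substrate.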

[5] = Antitumor activity against CLL5 cells isolated from CLL patient assessed as cell viability after 48 hrs by FACS analysis; assay type: functional, cell-based; conditions: Homo sapiens; outline: as §2
[6] = Tmax in BALB/c mouse plasma at 2.5 mg/kg, iv administered as single dose by LC/MS analysis; assay type: ADME, organism-based; parameters: dose 2.5 mg/kg, route intravenous
Outline: (§4)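 Female BALB/c mice given a single 2.5 mg/kg dose intravenously (IP arm run in parallel). Plasma concentration–time course followed by LCMS. AUC, Cmax, Tmax and t1/2 calculated from the curves.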

HeLa = experiment: Antitumor activity against human HeLa cells assessed as cell viability by MTT assay; assay type: functional, cell-based
Outline: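 Adherent HeLa cells exposed to compound, then medium replaced with 0.5 mg/mL MTT in phenol-red-free RPMI and incubated overnight at 37 °C. Lysed with 15% SDS/0.015 M HCl and OD read at 570 nm once formazan dissolved. EC50 and SE derived from dose–response curves.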

[7] = Antitumor activity against human JVM2 cells assessed as cell viability after 48 hrs by FACS analysis; assay type: functional, cell-based; conditions: JVM-2, 48 h; outline: as §2
[8] = Cmax in BALB/c mouse plasma at 2.5 mg/kg, ip administered as single dose by LC/MS analysis; assay type: ADME, organism-based; parameters: dose 2.5 mg/kg, route intraperitoneal
Outline: (§5)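 Female BALB/c mice dosed at 6 weeks of age with a single intraperitoneal dose of 2.5 or 5.0 mg/kg, n = 4. Tail-vein blood taken at set times and stored at -80 °C. Samples precipitated with CH3CN, spun at 3000g for 10 min, concentrated, reconstituted in 1:1 CH3CN/H2O and quantified by LCMS. PK parameters derived from the concentration–time curves.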

Serum [9] = experiment: Protein binding in human AB serum at 50 uM after 1 to 24 hrs by LC-MS method; assay type: ADME; outline: as §1
Liver [10] = experiment: Metabolic stability in mouse liver microsomes at 100 uM measured after 1 hr by LC/MS analysis in presence of 1 mM NADPH; assay type: ADME; outline: as §3
[11] = Drug recovery in human AB serum at 50 uM after 24 hrs by LC-MS method; assay type: ADME, cell-free; conditions: read-out: Drug recovery; outline: as §1
[12] = Cytotoxicity against human CLL cells; assay type: functional, cell-based
Outline: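 Primary patient CLL cells cultured 48 h (37 °C, 5% CO2) in RPMI with 10% FBS and test compound. Viability taken as the DiOC6+/PI− fraction relative to untreated or vehicle control. EC50 with SE from dose–response curves.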

Mus musculus = experiment: (§6) Half life in BALB/c mouse plasma at 2.5 mg/kg, ip administered as single dose by LC/MS analysis; assay type: ADME, organism-based; parameters: dose 2.5 mg/kg, route intraperitoneal; conditions: in vivo; outline: as §5
[13] = AUC in BALB/c mouse plasma at 2.5 mg/kg, iv administered as single dose by LC/MS analysis; assay type: ADME, organism-based; parameters: dose 2.5 mg/kg, route intravenous; outline: as §4
[14] = Cmax in BALB/c mouse plasma at 5 mg/kg, ip administered as single dose by LC/MS analysis; assay type: ADME, organism-based; parameters: dose 5 mg/kg, route intraperitoneal; outline: as §5
Liver [15] = experiment: Metabolic stability in mouse liver microsomes containing glucuronidase; assay type: ADME
[16] = AUC in BALB/c mouse plasma at 5 mg/kg, ip administered as single dose by LC/MS analysis; assay type: ADME, organism-based; parameters: dose 5 mg/kg, route intraperitoneal; outline: as §5
[17] = Cmax in BALB/c mouse plasma at 2.5 mg/kg, iv administered as single dose by LC/MS analysis; assay type: ADME, organism-based; parameters: dose 2.5 mg/kg, route intravenous; outline: as §4
[18] = Antitumor activity against CLL4 cells isolated from CLL patient assessed as cell viability after 48 hrs by FACS analysis; assay type: functional, cell-based; conditions: Homo sapiens; outline: as §2
[19] = Half life in BALB/c mouse plasma at 5 mg/kg, ip administered as single dose by LC/MS analysis; assay type: ADME, organism-based; parameters: dose 5 mg/kg, route intraperitoneal; outline: as §5
[20] = Half life in BALB/c mouse plasma at 2.5 mg/kg, iv administered as single dose by LC/MS analysis; assay type: ADME, organism-based; parameters: dose 2.5 mg/kg, route intravenous; outline: as §4
[21] = Tmax in BALB/c mouse plasma at 2.5 mg/kg, ip administered as single dose by LC/MS analysis; assay type: ADME, organism-based; parameters: dose 2.5 mg/kg, route intraperitoneal; outline: as §5
[22] = Tmax in BALB/c mouse plasma at 5 mg/kg, ip administered as single dose by LC/MS analysis; assay type: ADME, organism-based; parameters: dose 5 mg/kg, route intraperitoneal; outline: as §5
[23] = Antitumor activity against CLL6 cells isolated from CLL patient assessed as cell viability after 48 hrs by FACS analysis; assay type: functional, cell-based; conditions: Homo sapiens, CLL6, 48 h; outline: as §2
[24] = AUC in BALB/c mouse plasma at 2.5 mg/kg, ip administered as single dose by LC/MS analysis; assay type: ADME, organism-based; parameters: dose 2.5 mg/kg, route intraperitoneal; outline: as §5
Plasma = experiment: Protein binding in BALB/c mouse plasma at 50 uM after 1 to 24 hrs by LC-MS method; assay type: ADME, cell-free; outline: as §1
[25] = Drug recovery in BALB/c mouse plasma at 50 uM after 24 hrs by LC-MS method; assay type: ADME, cell-free; conditions: read-out: Drug recovery; outline: as §1
[26] = Antitumor activity against CLL1 cells isolated from CLL patient assessed as cell viability after 48 hrs by FACS analysis; assay type: functional, cell-based; conditions: Homo sapiens; outline: as §2
[27] = Antitumor activity against CLL3 cells isolated from CLL patient assessed as cell viability after 48 hrs by FACS analysis; assay type: functional, cell-based; conditions: Homo sapiens; outline: as §2
[28] = as §6; assay type: ADME, organism-based; parameters: dose 2.5 mg/kg, route intraperitoneal; conditions: BALB/c, plasma; outline: as §5
[29] = Lipophilicity, log P of compound at 25 degC; assay type: physicochemical; conditions: octanol/water
[30] = Solubility of compound in water at 25 degC; assay type: physicochemical; conditions: buffer

CN1C(=O)N[C@H]2[C@@H]3NC(=O)c4ccc(Br)n4[C@@H]3C[C@]21O (stereo in doubt; 1a) [AGELASTATIN A]
IC50 (KB): 0.5 µg/mL (≈ 1.47 µM)
remaining at 24 h, 50 µM [1]: 65%
Stability (Liver [2]): Stable
PB (Serum [3]): Not Active
EC50 ([4]; cll2): 160 nM
Stability (Liver microsome): Stable
EC50 [5]: 290 nM
Tmax [6]: 2 min
EC50 (HeLa): 110 nM
EC50 [7]: 280 nM
Cmax [8]: 1.28 µM
PB (Serum [9]): Not Active
Stability (Liver [10]): Stable
remaining at 24 h, 50 µM [11]: 65%
IC50 [12]: 60 nM
t1/2 (Mus musculus): 60 min
AUC [13]: 1.74 µM·h
Cmax [14]: 2.3 µM
Stability (Liver [15]): Stable
AUC [16]: 4.29 µM·h
Cmax [17]: 4.5 µM
EC50 [18]: 370 nM
half-life [19]: 60 min
half-life [20]: 4 min
Tmax [21]: 30 min
Tmax [22]: 30 min
EC50 [23]: 1150 nM
AUC [24]: 2.95 µM·h
PPB (Plasma): Not Active
remaining at 24 h, 50 µM [25]: 65%
EC50 [26]: 310 nM
EC50 [27]: 240 nM

CCOc1ccc2ccc(=O)oc2c1 [ETHOXYCOUMARIN]
Stability (Liver microsome): Unstable
Stability (Liver [10]): Unstable

CN1C(=O)N[C@H]2[C@@H]3NC(=O)c4ccc(C(F)(F)F)n4[C@@H]3C[C@]21O
remaining at 24 h, 50 µM [1]: 65%
PB (Serum [3]): Not Active
EC50 ([4]; Homo sapiens, CLL2, 48 h): 64 nM
Stability (Liver microsome): Stable
EC50 [5]: 28400 nM
EC50 (HeLa): 150 nM
EC50 [7]: 660 nM
Cmax [8]: 4.18 µM
PB (Serum [9]): Not Active
Stability (Liver [10]): Stable
remaining at 24 h, 50 µM [11]: 65%
half-life [28]: 72 min
Cmax [14]: 3.25 µM
AUC [16]: 6.51 µM·h
EC50 [18]: 330 nM
half-life [19]: 45 min
Tmax [21]: 15 min
Tmax [22]: 30 min
EC50 [23]: 650 nM
AUC [24]: 12.9 µM·h
logP [29]: 0.78
solubility [30]: 300 µg/mL (≈ 908 µM)
PPB (Plasma): Not Active
remaining at 24 h, 50 µM [25]: 65%
EC50 [26]: 430 nM
EC50 [27]: 3040 nM

Nc1nc(F)nc2c1ncn2[C@@H]1O[C@H](CO)[C@@H](O)[C@@H]1O [FLUDARABINE]
EC50 ([4]; Homo sapiens, CLL2, 48 h): 2660 nM
EC50 [5]: 160 nM
EC50 (HeLa): 16000 nM
EC50 [7]: 10400 nM
EC50 [18]: 640 nM
EC50 [23]: 1600 nM
EC50 [26]: 17100 nM
EC50 [27]: 350 nM

CN1C(=O)N[C@H]2[C@@H]3NC(=O)c4cc(Cl)c(Cl)n4[C@@H]3C[C@]21O
EC50 ([4]; Homo sapiens, CLL2, 48 h): 520 nM
EC50 [5]: 2020 nM
EC50 (HeLa): 600 nM
EC50 [7]: 280 nM
EC50 [18]: 4420 nM
EC50 [23]: 7500 nM
EC50 [26]: 1560 nM
EC50 [27]: 980 nM

CN1C(=O)N[C@H]2[C@@H]3NC(=O)c4cccn4[C@@H]3C[C@]21O
EC50 ([4]; Homo sapiens, CLL2, 48 h): 3900 nM
Stability (Liver microsome): Stable
EC50 (HeLa): 61500 nM
EC50 [7]: 120000 nM
Stability (Liver [10]): Stable
EC50 [26]: 541000 nM

CN1C(=O)N[C@H]2[C@@H]3NC(=O)c4ccc(C#N)n4[C@@H]3C[C@]21O
EC50 ([4]; Homo sapiens, CLL2, 48 h): 710 nM
EC50 [5]: 4790 nM
EC50 (HeLa): 3400 nM
EC50 [7]: 38000 nM
EC50 [18]: 8410 nM
EC50 [23]: 840 nM
EC50 [26]: 11100 nM
EC50 [27]: 8370 nM
